# Experimental data from ChEMBL document CHEMBL1140876, “Synthesis and antibacterial property of quinolines with potent DNA gyrase activity” (2009).
# Calls of active or inactive are those of the source. No cut-off for these calls is given here.
# Experiments:
# Pseudomonas aeruginosa [1] = assay: Antimicrobial activity against Pseudomonas aeruginosa by broth microdilution assay; assay type: functional
# Procedure, shortened: (§1)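 Broth microdilution per NCCLS 1997 in 96-well plate; final inoculum 10^5 cfu/mL; incubated 35.7 °C in air 18–20 h; MIC read as lowest concentration with no visible growth.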
# [2] = Inhibition of DNA gyrase assessed as conversion of relaxed pBR322 to supercoiled form
# Procedure, shortened: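 Supercoiling in 15 µL reactions: gyrase assay buffer, 150 ng relaxed pBR322, 2–3 µL purified DNA gyrase, 3 h at 37 °C (E. coli); stopped with 50% glycerol/0.25% bromophenol blue; 1% agarose in 1× TBE pH 8.3, 90 V 3 h; ethidium bromide stain; supercoiled band brightness by densitometry. Ciprofloxacin comparator.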
# Pseudomonas aeruginosa [3] = assay: Antimicrobial activity against Pseudomonas aeruginosa at 25 ug after 24 hrs by disk diffusion method; assay type: functional; conditions: read-out: IZ
# Procedure, shortened: (§2)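 Inoculum made in 0.85% saline against McFarland standard, swabbed evenly onto nutrient agar; sterile filter-paper discs set equidistant and loaded with equal volumes of drug at varying amounts; zone of inhibition measured after 24 h at 37 °C; ciprofloxacin reference.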
# Salmonella typhi = assay: Antimicrobial activity against Salmonella typhi by broth microdilution assay; assay type: functional, Salmonella enterica subsp. enterica serovar Typhi; conditions: Salmonella enterica
# Procedure, shortened: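 Broth microdilution in 96-well plates following the NCCLS 1997 protocol. Final inoculum was 10^5 cfu/mL, with a control organism run alongside. Plates were incubated at 35.7 °C in air for 18–20 h. MIC is the lowest concentration with no visible growth.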
# Pseudomonas aeruginosa [4] = assay: Antimicrobial activity against Pseudomonas aeruginosa at 10 ug after 24 hrs by disk diffusion method; assay type: functional; conditions: read-out: IZ; procedure, shortened: as §2
# Salmonella typhimurium [5] = assay: Antimicrobial activity against Salmonella Typhimurium at 10 ug after 24 hrs by disk diffusion method; assay type: functional, Salmonella enterica subsp. enterica serovar Typhimurium; conditions: Salmonella enterica, read-out: IZ; procedure, shortened: as §2
# Escherichia coli [6] = assay: Antimicrobial activity against Escherichia coli at 10 ug after 24 hrs by disk diffusion method; assay type: functional; conditions: read-out: IZ; procedure, shortened: as §2
# Salmonella typhimurium [7] = assay: Antimicrobial activity against Salmonella Typhimurium at 15 ug after 24 hrs by disk diffusion method; assay type: functional, Salmonella enterica subsp. enterica serovar Typhimurium; conditions: Salmonella enterica, read-out: IZ; procedure, shortened: as §2
# Staphylococcus aureus [8] = assay: Antimicrobial activity against Staphylococcus aureus at 15 ug after 24 hrs by disk diffusion method; assay type: functional; conditions: read-out: IZ; procedure, shortened: as §2
# Bacillus subtilis [9] = assay: Antimicrobial activity against Bacillus subtilis at 5 ug after 24 hrs by disk diffusion method; assay type: functional; conditions: read-out: IZ; procedure, shortened: as §2
# Staphylococcus aureus [10] = assay: Antimicrobial activity against Staphylococcus aureus at 10 ug after 24 hrs by disk diffusion method; assay type: functional; conditions: read-out: IZ; procedure, shortened: as §2
# Klebsiella pneumoniae [11] = assay: Antimicrobial activity against Klebsiella pneumoniae at 20 ug after 24 hrs by disk diffusion method; assay type: functional; conditions: read-out: IZ; procedure, shortened: as §2
# Klebsiella pneumoniae [12] = assay: Antimicrobial activity against Klebsiella pneumoniae at 25 ug after 24 hrs by disk diffusion method; assay type: functional; conditions: read-out: IZ; procedure, shortened: as §2
# [13] = Inhibition of DNA gyrase assessed as pBR322 DNA relaxation at 1 uM
# Procedure, shortened: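 Relaxation without ATP: gyrase (60 nM) with supercoiled pBR322 DNA (6 nM) and drug at […] for 1 h at 37 °C; relaxation judged by gel. Ciprofloxacin, novobiocin and nalidixic acid comparators.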
# Pseudomonas aeruginosa [14] = assay: Antimicrobial activity against Pseudomonas aeruginosa at 5 ug after 24 hrs by disk diffusion method; assay type: functional; conditions: read-out: IZ; procedure, shortened: as §2
# Klebsiella pneumoniae [15] = assay: Antimicrobial activity against Klebsiella pneumoniae at 15 ug after 24 hrs by disk diffusion method; assay type: functional; conditions: read-out: IZ; procedure, shortened: as §2
# Pseudomonas aeruginosa [16] = assay: Antimicrobial activity against Pseudomonas aeruginosa at 15 ug after 24 hrs by disk diffusion method; assay type: functional; conditions: read-out: IZ; procedure, shortened: as §2
# Bacillus subtilis [17] = assay: Antimicrobial activity against Bacillus subtilis by broth microdilution assay; assay type: functional; procedure, shortened: as §1
# Staphylococcus aureus [18] = assay: Antimicrobial activity against Staphylococcus aureus at 5 ug after 24 hrs by disk diffusion method; assay type: functional; conditions: read-out: IZ; procedure, shortened: as §2
# Staphylococcus aureus [19] = assay: Antimicrobial activity against Staphylococcus aureus by broth microdilution assay; assay type: functional; procedure, shortened: as §1
# Pseudomonas aeruginosa [20] = assay: Antimicrobial activity against Pseudomonas aeruginosa at 20 ug after 24 hrs by disk diffusion method; assay type: functional; conditions: read-out: IZ; procedure, shortened: as §2
# Bacillus subtilis [21] = assay: Antimicrobial activity against Bacillus subtilis at 25 ug after 24 hrs by disk diffusion method; assay type: functional; conditions: read-out: IZ; procedure, shortened: as §2
# Staphylococcus aureus [22] = assay: Antimicrobial activity against Staphylococcus aureus at 20 ug after 24 hrs by disk diffusion method; assay type: functional; conditions: read-out: IZ; procedure, shortened: as §2
# Staphylococcus aureus [23] = assay: Antimicrobial activity against Staphylococcus aureus at 25 ug after 24 hrs by disk diffusion method; assay type: functional; conditions: read-out: IZ; procedure, shortened: as §2
# Klebsiella pneumoniae [24] = assay: Antimicrobial activity against Klebsiella pneumoniae at 5 ug after 24 hrs by disk diffusion method; assay type: functional; conditions: read-out: IZ; procedure, shortened: as §2
# Klebsiella pneumoniae [25] = assay: Antimicrobial activity against Klebsiella pneumoniae by broth microdilution assay; assay type: functional; procedure, shortened: as §1
# Salmonella typhimurium [26] = assay: Antimicrobial activity against Salmonella Typhimurium at 25 ug after 24 hrs by disk diffusion method; assay type: functional, Salmonella enterica subsp. enterica serovar Typhimurium; conditions: Salmonella enterica, read-out: IZ; procedure, shortened: as §2
# Salmonella typhimurium [27] = assay: Antimicrobial activity against Salmonella Typhimurium at 20 ug after 24 hrs by disk diffusion method; assay type: functional, Salmonella enterica subsp. enterica serovar Typhimurium; conditions: Salmonella enterica, read-out: IZ; procedure, shortened: as §2
# Escherichia coli [28] = assay: Antimicrobial activity against Escherichia coli by broth microdilution assay; assay type: functional; procedure, shortened: as §1
# Klebsiella pneumoniae [29] = assay: Antimicrobial activity against Klebsiella pneumoniae at 10 ug after 24 hrs by disk diffusion method; assay type: functional; conditions: read-out: IZ; procedure, shortened: as §2
# Bacillus subtilis [30] = assay: Antimicrobial activity against Bacillus subtilis at 20 ug after 24 hrs by disk diffusion method; assay type: functional; conditions: read-out: IZ; procedure, shortened: as §2
# Bacillus subtilis [31] = assay: Antimicrobial activity against Bacillus subtilis at 15 ug after 24 hrs by disk diffusion method; assay type: functional; conditions: read-out: IZ; procedure, shortened: as §2
# Salmonella typhimurium [32] = assay: Antimicrobial activity against Salmonella Typhimurium at 5 ug after 24 hrs by disk diffusion method; assay type: functional, Salmonella enterica subsp. enterica serovar Typhimurium; conditions: Salmonella enterica, read-out: IZ; procedure, shortened: as §2
# Escherichia coli [33] = assay: Antimicrobial activity against Escherichia coli at 15 ug after 24 hrs by disk diffusion method; assay type: functional; conditions: read-out: IZ; procedure, shortened: as §2
# Bacillus subtilis [34] = assay: Antimicrobial activity against Bacillus subtilis at 10 ug after 24 hrs by disk diffusion method; assay type: functional; conditions: read-out: IZ; procedure, shortened: as §2
# Escherichia coli [35] = assay: Antimicrobial activity against Escherichia coli at 25 ug after 24 hrs by disk diffusion method; assay type: functional; conditions: read-out: IZ; procedure, shortened: as §2
# Escherichia coli [36] = assay: Antimicrobial activity against Escherichia coli at 5 ug after 24 hrs by disk diffusion method; assay type: functional; conditions: read-out: IZ; procedure, shortened: as §2
# Escherichia coli [37] = assay: Antimicrobial activity against Escherichia coli at 20 ug after 24 hrs by disk diffusion method; assay type: functional; conditions: read-out: IZ; procedure, shortened: as §2
compound,measurement,setting,value
O=C(O)c1cn(C2CC2)c2cc(N3CCNCC3)c(F)cc2c1=O [CIPROFLOXACIN],MIC50,Pseudomonas aeruginosa [1],0.125 µg/mL
same,MIC90,Pseudomonas aeruginosa [1],1 µg/mL
same,Activity,[2],Active
same,zone of inhibition at 25 µg/disc,Pseudomonas aeruginosa [3],23 mm
same,MIC50,Salmonella typhi,0.04 µg/mL
same,MIC90,Salmonella typhi,0.15 µg/mL
same,zone of inhibition at 10 µg/disc,Pseudomonas aeruginosa [4],14 mm
same,zone of inhibition at 10 µg/disc,Salmonella typhimurium [5],16 mm
same,zone of inhibition at 10 µg/disc,Escherichia coli [6],16 mm
same,zone of inhibition at 15 µg/disc,Salmonella typhimurium [7],18 mm
same,zone of inhibition at 15 µg/disc,Staphylococcus aureus [8],26 mm
same,zone of inhibition at 5 µg/disc,Bacillus subtilis [9],6 mm
same,zone of inhibition at 10 µg/disc,Staphylococcus aureus [10],24 mm
same,zone of inhibition at 20 µg/disc,Klebsiella pneumoniae [11],34 mm
same,zone of inhibition at 25 µg/disc,Klebsiella pneumoniae [12],36 mm
same,Activity,[13],Active
same,zone of inhibition at 5 µg/disc,Pseudomonas aeruginosa [14],12 mm
same,zone of inhibition at 15 µg/disc,Klebsiella pneumoniae [15],30 mm
same,zone of inhibition at 15 µg/disc,Pseudomonas aeruginosa [16],16 mm
same,MIC50,Bacillus subtilis [17],0.04 µg/mL
same,MIC90,Bacillus subtilis [17],0.15 µg/mL
same,zone of inhibition at 5 µg/disc,Staphylococcus aureus [18],22 mm
same,MIC50,Staphylococcus aureus [19],0.5 µg/mL
same,MIC90,Staphylococcus aureus [19],1 µg/mL
same,zone of inhibition at 20 µg/disc,Pseudomonas aeruginosa [20],20 mm
same,zone of inhibition at 25 µg/disc,Bacillus subtilis [21],12 mm
same,zone of inhibition at 20 µg/disc,Staphylococcus aureus [22],30 mm
same,zone of inhibition at 25 µg/disc,Staphylococcus aureus [23],36 mm
same,zone of inhibition at 5 µg/disc,Klebsiella pneumoniae [24],24 mm
same,MIC50,Klebsiella pneumoniae [25],0.03 µg/mL
same,MIC90,Klebsiella pneumoniae [25],0.5 µg/mL
same,zone of inhibition at 25 µg/disc,Salmonella typhimurium [26],24 mm
same,zone of inhibition at 20 µg/disc,Salmonella typhimurium [27],22 mm
same,MIC50,Escherichia coli [28],0.015 µg/mL
same,MIC90,Escherichia coli [28],0.03 µg/mL
same,zone of inhibition at 10 µg/disc,Klebsiella pneumoniae [29],26 mm
same,zone of inhibition at 20 µg/disc,Bacillus subtilis [30],10 mm
same,zone of inhibition at 15 µg/disc,Bacillus subtilis [31],9 mm
same,zone of inhibition at 5 µg/disc,Salmonella typhimurium [32],14 mm
same,zone of inhibition at 15 µg/disc,Escherichia coli [33],18 mm
same,zone of inhibition at 10 µg/disc,Bacillus subtilis [34],7 mm
c1ccc(C2c3cc(Cc4ccc5c(c4)C(c4ccccc4)C4Cn6cccc6C4N5)ccc3NC3c4cccn4CC32)cc1 (stereo not given),zone of inhibition at 25 µg/disc,Escherichia coli [35],22 mm
same,MIC50,Pseudomonas aeruginosa [1],1 µg/mL
same,MIC90,Pseudomonas aeruginosa [1],8 µg/mL
same,Activity,[2],Active
same,zone of inhibition at 25 µg/disc,Pseudomonas aeruginosa [3],30 mm
same,MIC50,Salmonella typhi,2.51 µg/mL
same,MIC90,Salmonella typhi,5 µg/mL
same,zone of inhibition at 10 µg/disc,Pseudomonas aeruginosa [4],24 mm
same,zone of inhibition at 10 µg/disc,Salmonella typhimurium [5],16 mm
same,zone of inhibition at 10 µg/disc,Escherichia coli [6],14 mm
same,zone of inhibition at 15 µg/disc,Salmonella typhimurium [7],18 mm
same,zone of inhibition at 15 µg/disc,Staphylococcus aureus [8],15 mm
same,zone of inhibition at 5 µg/disc,Bacillus subtilis [9],7 mm
same,zone of inhibition at 10 µg/disc,Staphylococcus aureus [10],13 mm
same,zone of inhibition at 20 µg/disc,Klebsiella pneumoniae [11],24 mm
same,zone of inhibition at 25 µg/disc,Klebsiella pneumoniae [12],26 mm
same,Activity,[13],Active
same,zone of inhibition at 5 µg/disc,Pseudomonas aeruginosa [14],20 mm
same,zone of inhibition at 15 µg/disc,Klebsiella pneumoniae [15],19 mm
same,zone of inhibition at 15 µg/disc,Pseudomonas aeruginosa [16],26 mm
same,MIC50,Bacillus subtilis [17],0.25 µg/mL
same,MIC90,Bacillus subtilis [17],5 µg/mL
same,zone of inhibition at 5 µg/disc,Staphylococcus aureus [18],9 mm
same,zone of inhibition at 5 µg/disc,Escherichia coli [36],11 mm
same,MIC50,Staphylococcus aureus [19],128 µg/mL
same,MIC90,Staphylococcus aureus [19],128 µg/mL
same,zone of inhibition at 20 µg/disc,Escherichia coli [37],21 mm
same,zone of inhibition at 20 µg/disc,Pseudomonas aeruginosa [20],28 mm
same,zone of inhibition at 25 µg/disc,Bacillus subtilis [21],13 mm
same,zone of inhibition at 20 µg/disc,Staphylococcus aureus [22],17 mm
same,zone of inhibition at 25 µg/disc,Staphylococcus aureus [23],21 mm
same,zone of inhibition at 5 µg/disc,Klebsiella pneumoniae [24],12 mm
same,MIC50,Klebsiella pneumoniae [25],0.125 µg/mL
same,MIC90,Klebsiella pneumoniae [25],2 µg/mL
same,zone of inhibition at 25 µg/disc,Salmonella typhimurium [26],24 mm
same,zone of inhibition at 20 µg/disc,Salmonella typhimurium [27],22 mm
same,MIC50,Escherichia coli [28],2 µg/mL
same,MIC90,Escherichia coli [28],8 µg/mL
same,zone of inhibition at 10 µg/disc,Klebsiella pneumoniae [29],16 mm
same,zone of inhibition at 20 µg/disc,Bacillus subtilis [30],12 mm
same,zone of inhibition at 15 µg/disc,Bacillus subtilis [31],10 mm
same,zone of inhibition at 5 µg/disc,Salmonella typhimurium [32],10 mm
same,zone of inhibition at 15 µg/disc,Escherichia coli [33],16 mm
same,zone of inhibition at 10 µg/disc,Bacillus subtilis [34],9 mm
